“Also recorded” adds a separate entry of the source.
Key:
RBM39RRM2-biotin = molecular target: T1, RBM39RRM2-biotin (Homo sapiens, UniProt Q14498); test: TR-FRET titration of BodipyFL-E7820 probe to RBM39RRM2-biotin; format: binding; settings: probe titrated to RBM39RRM2-biotin
T1 sequence (Q14498 245-332): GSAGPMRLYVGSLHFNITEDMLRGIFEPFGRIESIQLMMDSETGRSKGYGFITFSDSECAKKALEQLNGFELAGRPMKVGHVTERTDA
In short: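 RBM39RRM2 was Avi-tagged and biotinylated in vitro with BirA, then gel-filtered. It was mixed with 2 nM terbium-streptavidin in Tris pH 8.0/NaCl/Pluronic F-68/BSA buffer. Increasing BodipyFL-E7820 probe was added at 2% DMSO, 15 min room temperature. The 520/490 nm ratio without protein was subtracted, and KD came from a one-site specific-binding fit. Three independent replicates.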

DCAF15 = DCAF15 (Homo sapiens, UniProt Q66K64); test: TR-FRET competition assay: displacement of BodipyFL-E7820 from DCAF15; format: binding; settings: for DCAF15 binding, in words: relative to E7820

compound binding to RBM39 (RBM39RRM2-biotin) | Ki (DCAF15) [µM] | SMILES | DCAF15 binding, in words (DCAF15)
only observed for DDB1ΔB-DCAF15biotin |  | Cc1cc(C)n2c1C=C1C=CC(CCC(=O)NCCCCCCOc3ccc(S(=O)(=O)Nc4ccc(C)c5c(C#N)c[nH]c45)cc3C#N)=[N+]1[B-]2(F)F [BodipyFL-E7820, N-(6-(2-cyano-4-(N-(3-cyano-4-methyl-1H-indol-7-yl)sulfamoyl)phenoxy)hexyl)-3-(5,5-difluoro-7,9-dimethyl-5H-5λ^4,6λ^4-dipyrrolo[1,2-c:2',1'-f][1,3,2]diazaborinin-3-yl)propanamide] | 
 |  | N#Cc1cccc(S(=O)(=O)Nc2cccc3c(C#N)c[nH]c23)c1 [desmethyl-E7820] | significant loss of DCAF15 binding
 | > 50 | NS(=O)(=O)c1ccc(S(=O)(=O)Nc2cccc3c(Cl)c[nH]c23)cc1 [indisulam] | significant loss of DCAF15 binding; also recorded: significant loss in affinity for DCAF15
